Measurements: ChEMBL document CHEMBL2417392, “Synthesis and broad spectrum antiviral evaluation of bis(POM) prodrugs of novel acyclic nucleosides” (Eur J Med Chem, 2013)

Experiments:
[1] = test system: Human immunodeficiency virus; assay: Antiviral activity against HIV infected in human CEM cells assessed as inhibition of HIV-induced CEM giant cell formation after 4 days by microscopy; settings: Human immunodeficiency virus 1, CCRF-CEM, 96 h
CCRF-CEM = assay: Cytotoxicity against human CEM cells; assay type: cell-based
PBMC = assay: Cytotoxicity against human PBMC cells; assay type: cell-based
Hepatitis C virus = assay: Antiviral activity against HCV infected in Huh7 cells assessed as inhibition of viral RNA replication after 5 days by RT-PCR Assay; assay type: functional, Hepacivirus hominis, Huh-7
Procedure, shortened: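 Huh 7 Clone B cells carrying subgenomic HCV replicon RNA, seeded 3000 cells/well, compound added at 10 μM in triplicate right after seeding; 5 days at 37 °C, 5% CO2. Total RNA extracted; replicon RNA and rRNA internal control amplified by one-step multiplex real-time RT-PCR. Activity as ΔCt versus no-drug control (ΔCt 3.3 = 1-log reduction); ΔCt converted to fraction of starting material for % inhibition.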

Vero = assay: Cytotoxicity against african green monkey Vero cells; assay type: cell-based; settings: chlorocebus sabaeus
HEL = assay: Cytotoxicity against human HEL cells after 3 days by Coulter counting method; assay type: cell-based; settings: 72 h
Human betaherpesvirus 5 = assay: Antiviral activity against human Cytomegalovirus AD169 infected in HEL cells assessed as inhibition of virus-induced cytopathicity after; assay type: functional, organism-based; settings: Human betaherpesvirus 5, AD169, HEL

In the case of CC(C)(C)C(=O)OCOP(=O)(C/C=C/Cn1cc(-c2ccc(OC(F)(F)F)cc2)nn1)OCOC(=O)C(C)(C)C, the EC50 [1] is reported as 55.2 µM, the EC90 [1] is reported as over 100 µM and the CC50 (CCRF-CEM) is reported as 37.6 µM. For the same molecule, the CC50 (PBMC) was 19.6 µM, the “inhibition (INH)” value (Hepatitis C virus) was 60.6% and the CC50 (Vero) was 12.7 µM.
For COC(=O)c1nccn(C/C=C/CP(=O)(OCOC(=O)C(C)(C)C)OCOC(=O)C(C)(C)C)c1=O, the EC50 [1] was over 100 µM, the EC90 [1] was over 100 µM and the CC50 (CCRF-CEM) was over 100 µM. For the same molecule, the CC50 (PBMC) was over 100 µM, the “inhibition (INH)” value (Hepatitis C virus) was 76.9% and the CC50 (Vero) was over 100 µM.
With CC(C)(C)C(=O)OCOP(=O)(C/C=C/Cn1cc(-c2ccc(F)cc2)nn1)OCOC(=O)C(C)(C)C the EC50 [1] was over 100 µM, the EC90 [1] was over 100 µM and the CC50 (CCRF-CEM) was 31.6 µM. For the same molecule, the CC50 (PBMC) was 61.9 µM, the “inhibition (INH)” value (Hepatitis C virus) was 84.3% and the CC50 (Vero) was 47 µM.
Nc1nc(O)c2ncn(COC(CO)CO)c2n1 [GANCICLOVIR] showed a CC50 (HEL) of over 350 µM.
Molecule CC(C)(C)C(=O)OCOP(=O)(C/C=C/Cn1cc(C(N)=O)nn1)OCOC(=O)C(C)(C)C has an EC50 [1] of 70.5 µM, an EC90 [1] of over 100 µM and a CC50 (CCRF-CEM) of 52.9 µM. The CC50 (PBMC) was 62.4 µM, the “inhibition (INH)” value (Hepatitis C virus) was 86.5% and the CC50 (Vero) was 80.6 µM.
For CC(C)(C)C(=O)OCOP(=O)(C/C=C/Cn1cc(C(=O)O)nn1)OCOC(=O)C(C)(C)C, the EC50 [1] was over 100 µM, the EC90 [1] was over 100 µM and the CC50 (CCRF-CEM) was over 100 µM. The CC50 (PBMC) was over 100 µM, the “inhibition (INH)” value (Hepatitis C virus) was 53.8% and the CC50 (Vero) was over 100 µM.
Molecule CC(C)(C)C(=O)OCOP(=O)(C/C=C/Cn1ccnn1)OCOC(=O)C(C)(C)C has an EC50 [1] of over 100 µM, an EC90 [1] of over 100 µM and a CC50 (CCRF-CEM) of 81.8 µM. The CC50 (PBMC) was 93.1 µM, the “inhibition (INH)” value (Hepatitis C virus) was 85.9% and the CC50 (Vero) was 87.9 µM.
With CCCc1ccc(-c2cn(C/C=C/CP(=O)(OCOC(=O)C(C)(C)C)OCOC(=O)C(C)(C)C)nn2)cc1 the EC50 [1] was 31.6 µM, the EC90 [1] was over 100 µM and the CC50 (CCRF-CEM) was 55.3 µM. For the same molecule, the CC50 (PBMC) was 35.9 µM, the “inhibition (INH)” value (Hepatitis C virus) was 95.6% and the CC50 (Vero) was 41 µM.
CC(C)(C)C(=O)OCOP(=O)(C/C=C/Cn1cc(CO)nn1)OCOC(=O)C(C)(C)C gave an EC50 [1] of over 100 µM, an EC90 [1] of over 100 µM and a CC50 (CCRF-CEM) of 57.4 µM. The CC50 (PBMC) was 73.2 µM, the “inhibition (INH)” value (Hepatitis C virus) was 78.1% and the EC50 (Human betaherpesvirus 5) was 9.9 µM. The CC50 (Vero) was 87.1 µM and the CC50 (HEL) was 100 µM.
CC(C)(C)C(=O)OCOP(=O)(C/C=C/Cn1cnc(C(N)=O)n1)OCOC(=O)C(C)(C)C gave an EC50 [1] of over 100 µM, an EC90 [1] of over 100 µM and a CC50 (CCRF-CEM) of 41.8 µM. For the same molecule, the CC50 (PBMC) was 58.3 µM, the “inhibition (INH)” value (Hepatitis C virus) was 73.9% and the CC50 (Vero) was 86.8 µM.
For CC(C)(C)C(=O)OCOP(=O)(C/C=C/Cn1ccc(N)nc1=O)OCOC(=O)C(C)(C)C, the EC50 [1] was 70.4 µM, the EC90 [1] was over 100 µM and the CC50 (CCRF-CEM) was over 100 µM. For the same molecule, the CC50 (PBMC) was over 100 µM, the “inhibition (INH)” value (Hepatitis C virus) was 80.4% and the CC50 (Vero) was over 100 µM.
With CC(C)(C)C(=O)OCOP(=O)(C/C=C/Cn1cc(-c2ccccc2)nn1)OCOC(=O)C(C)(C)C the EC50 [1] was 35.8 µM, the EC90 [1] was over 100 µM and the CC50 (CCRF-CEM) was 31.6 µM. The CC50 (PBMC) was 16 µM, the “inhibition (INH)” value (Hepatitis C virus) was 83.1% and the CC50 (Vero) was 15.6 µM.
With CC(C)(C)C(=O)OCOP(=O)(C/C=C/Cn1cc(F)c(N)nc1=O)OCOC(=O)C(C)(C)C the “inhibition (INH)” value (Hepatitis C virus) was 73.6%.
With CCCCCCCCc1cn(C/C=C/CP(=O)(OCOC(=O)C(C)(C)C)OCOC(=O)C(C)(C)C)nn1 the EC50 [1] was over 100 µM, the EC90 [1] was over 100 µM and the CC50 (CCRF-CEM) was 16.8 µM. The CC50 (PBMC) was 19.8 µM, the “inhibition (INH)” value (Hepatitis C virus) was 88.7% and the CC50 (Vero) was 10.3 µM.
For Nc1ccn(C[C@@H](CO)OCP(=O)(O)O)c(=O)n1 [CIDOFOVIR], the CC50 (HEL) was over 350 µM.
Work on CCCCCCc1ccc(-c2cn(C/C=C/CP(=O)(OCOC(=O)C(C)(C)C)OCOC(=O)C(C)(C)C)nn2)cc1 yielded an EC50 [1] of 43.9 µM, an EC90 [1] of over 100 µM and a CC50 (CCRF-CEM) of 16.1 µM. The CC50 (PBMC) was 5.9 µM, the “inhibition (INH)” value (Hepatitis C virus) was 95% and the CC50 (Vero) was 10.4 µM.
Work on CC(C)(C)C(=O)OCOP(=O)(C/C=C/Cn1cc(-c2cccs2)nn1)OCOC(=O)C(C)(C)C yielded an EC50 [1] of 62.3 µM, an EC90 [1] of over 100 µM and a CC50 (CCRF-CEM) of 31.6 µM. For the same molecule, the CC50 (PBMC) was 32.9 µM, the “inhibition (INH)” value (Hepatitis C virus) was 0.2% and the CC50 (Vero) was 17.1 µM.
In the case of CC(C)(C)C(=O)OCOP(=O)(C/C=C/Cn1ccnc(C(N)=O)c1=O)OCOC(=O)C(C)(C)C, the EC50 [1] is reported as over 100 µM, the EC90 [1] is reported as over 100 µM and the CC50 (CCRF-CEM) is reported as over 100 µM. For the same molecule, the CC50 (PBMC) was over 100 µM, the “inhibition (INH)” value (Hepatitis C virus) was 60% and the CC50 (Vero) was over 100 µM.
COc1cc(OC)cc(-c2cn(C/C=C/CP(=O)(OCOC(=O)C(C)(C)C)OCOC(=O)C(C)(C)C)nn2)c1 gave an EC50 [1] of over 100 µM, an EC90 [1] of over 100 µM and a CC50 (CCRF-CEM) of 68.2 µM. For the same molecule, the CC50 (PBMC) was over 100 µM, the “inhibition (INH)” value (Hepatitis C virus) was 20.8% and the CC50 (Vero) was 86.8 µM.
